Measured values as given in ChEMBL document CHEMBL2346503, “Synthesis and evaluation of novel (18)F-labeled spirocyclic piperidine derivatives as σ1 receptor ligands for positron emission tomography imaging” (J Med Chem, 2013).

What was measured:
Homo sapiens = species: Homo sapiens; assay: Selectivity ratio of Ki for human sigma2 receptor to human sigma1 receptor
Brain [1] = assay: Biodistribution in iv dosed CD1 mouse brain after 15 mins by PET imaging analysis; assay type: ADME, organism-based; details: in vivo, 0.25 h
[2] = Lipophilicity, log D of the compound at pH 7.4; assay type: physicochemical; details: buffer
Procedure, shortened: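 Shake flask: radiotracer (370 kBq) in 3 mL 1-octanol plus 3 mL 0.05 M sodium phosphate buffer pH 7.4, vortexed 3 min at room temperature, then centrifuged. Both phases were gamma-counted and log D = log(cpm/mL octanol ÷ cpm/mL buffer). The octanol layer was repartitioned until values were consistent. Triplicate, repeated three times.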

Rattus norvegicus = species: Rattus norvegicus; assay: Selectivity ratio of Ki for rat liver sigma2 receptor to rat brain sigma1 receptor
Procedure, shortened: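 Competition binding used rat brain homogenates for σ1 with (+)-[³H]pentazocine. Rat liver homogenates were used for σ2 with [³H]DTG, in the presence of 10 μM dextrallorphan to mask σ1 sites. Ki values are means ± SD of three experiments, each in triplicate. Selectivity is Ki(σ2)/Ki(σ1).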

[3] = target: Sigma non-opioid intracellular receptor 1 (Rattus norvegicus, UniProt Q9R0C9); assay: Displacement of (+)-[3H]pentazocine from rat brain sigma1 receptor by competitive binding assay
[4] = Displacement of [3H]-1,3-di-o-tolylguanidine from rat liver sigma2 receptor by competitive binding assay
Procedure, shortened: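 Rat liver homogenate as the σ2 source, with [3H]DTG as radioligand plus 10 μM dextrallorphan to mask σ1 sites, in a competition format. Ki values are mean ± SD of three experiments, each run in triplicate.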

[5] = target: T1, Sigma non-opioid intracellular receptor 1 (Homo sapiens, UniProt Q99720); assay: Binding affinity to human brain sigma1 receptor
Liver microsomes [6] = assay: Metabolic stability in rat liver microsomes assessed as retention time by UPLC-MS analysis in presence of beta-NADP; assay type: ADME, Microsome
Procedure, shortened: (§1)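 Rat liver microsomes (2 mg protein/mL) with 100 μM compound and an NADPH-generating system (2 mM β-NADPH, 20 mM glucose 6-phosphate, 2 U G6PDH, 12 mM MgCl₂) in 0.05 M Tris-HCl pH 7.4. Preincubated 3 min, then run 30 min at 37 °C and stopped with ice-cold methanol. Supernatant analysed by UPLC-ESI(+)-MS against compound-free blanks.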

[7] = target: T1, Sigma non-opioid intracellular receptor 1; assay: Binding affinity to sigma1 receptor (unknown origin)
Procedure, shortened: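 Radioligand competition binding on rat brain homogenates using (+)-[³H]pentazocine as the competing radioligand. Ki values are means ± SD of three experiments, each performed in triplicate.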

[8] = Binding affinity to sigma2 receptor (unknown origin); parameters: species or system Homo sapiens
[9] = target: Vesicular acetylcholine transporter (Rattus norvegicus, UniProt Q62666); assay: Displacement of (-)-[3H]-vesamicol from rat VAChT transfected in rat PC12 cells after 120 mins by competitive binding assay; assay type: cell-based, PC-12
Procedure, shortened: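 Membrane homogenates from PC12 cells stably expressing rat VAChT, with 1 nM (−)-[3H]vesamicol, test ligand at 10⁻¹¹–10⁻⁵ M, in 50 mM Tris-HCl pH 7.4, 120 min at room temperature. Nonspecific binding was defined with 10 μM (−)-vesamicol. Ki from Cheng–Prusoff; mean of two experiments, each in triplicate.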

Liver microsomes [10] = assay: Metabolic stability in rat liver microsomes assessed as retention time at 100 uM by UPLC-MS analysis in presence of beta-NADPH; assay type: ADME, Microsome; procedure, shortened: as §1
Brain [11] = assay: Biodistribution in mouse brain after 5 mins by PET imaging analysis; assay type: ADME, organism-based; details: in vivo
[12] = Ratio of drug uptake from mouse brain to blood after 30 mins; assay type: ADME, tissue-based; details: brain and blood
Procedure, shortened: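 Male ICR mice (n = 5 per time point) received an intravenous saline solution of the radiotracer (370 kBq, 0.1 mL). They were decapitated at 2, 30, 60 and 120 min. Brain, blood and other organs were weighed and γ-counted against diluted injectate aliquots, decay-corrected, and expressed as %ID/g of wet tissue (mean, SD). The brain/blood ratio is given at each time.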

Brain [13] = assay: Biodistribution in iv dosed CD1 mouse brain after 30 mins in presence of haloperidol relative to control; assay type: ADME, organism-based; details: in vivo, 0.5 h
Brain [14] = assay: Biodistribution in mouse brain after 60 mins in presence of haloperidol relative to control; assay type: ADME, organism-based; details: in vivo, 1 h
Procedure, shortened: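 Male ICR mice (n = 5 per group) got saline (0.1 mL) or haloperidol (0.1 mL, 1.0 mg/kg) via tail vein 5 min before iv [18F]tracer (370 kBq, 0.1 mL, saline). Killed by decapitation at 60 min. Brain was weighed and gamma-counted with decay correction, giving %ID/g against diluted injectate. Control vs blocking compared by two-tailed independent Student's t test.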

[15] = Ratio of drug uptake from […] mouse brain to blood after 120 mins; assay type: ADME, tissue-based; details: brain and blood
Procedure, shortened: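 Male ICR mice (n = 5 per time point) received [18F]tracer (370 kBq, 0.1 mL saline) iv and were decapitated at 2, 30, 60 and 120 min. Brain and blood were weighed and gamma-counted, decay-corrected and expressed as %ID/g against diluted injectate. The brain/blood ratio was taken from these %ID/g values.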

Brain [16] = assay: Metabolic stability in ICR mouse brain at 18.5 MBq, iv after 30 mins by HPLC analysis; assay type: ADME, organism-based; details: in vivo, 0.5 h
Procedure, shortened: (§2)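 Male ICR mice given radiotracer iv (18.5 MBq, 0.2 mL), killed at 30 min. Brain and liver were homogenized in ice-cold PBS (0.01 M, pH 7.4) and extracted with ice-cold MeCN. Supernatants were filtered, concentrated and analysed by radio-HPLC on a C18 column, acetonitrile/water with 0.1% TFA (45:55), 1 mL/min.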

[17] = Metabolic stability in ICR mouse liver at 18.5 MBq, iv after 30 mins by HPLC analysis; assay type: ADME, organism-based; details: read-out: Stability; procedure, shortened: as §2
Liver = assay: Metabolic stability in ICR mouse liver assessed as retention time at 18.5 MBq, iv by HPLC analysis; assay type: ADME, organism-based; details: in vivo; procedure, shortened: as §2
[18] = target: 3-beta-hydroxysteroid-Delta(8),Delta(7)-isomerase (Homo sapiens, UniProt Q15125); assay: Binding affinity to EBP (unknown origin)
Chain of 3-beta-hydroxysteroid-Delta(8),Delta(7)-isomerase (Q15125 whole entry): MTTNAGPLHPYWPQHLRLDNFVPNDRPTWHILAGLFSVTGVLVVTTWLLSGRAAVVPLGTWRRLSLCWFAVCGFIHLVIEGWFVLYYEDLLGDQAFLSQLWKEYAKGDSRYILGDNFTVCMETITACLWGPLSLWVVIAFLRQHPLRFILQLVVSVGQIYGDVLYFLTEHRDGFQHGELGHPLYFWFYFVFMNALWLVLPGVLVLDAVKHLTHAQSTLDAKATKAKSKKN

T1 sequence (Q99720 whole entry): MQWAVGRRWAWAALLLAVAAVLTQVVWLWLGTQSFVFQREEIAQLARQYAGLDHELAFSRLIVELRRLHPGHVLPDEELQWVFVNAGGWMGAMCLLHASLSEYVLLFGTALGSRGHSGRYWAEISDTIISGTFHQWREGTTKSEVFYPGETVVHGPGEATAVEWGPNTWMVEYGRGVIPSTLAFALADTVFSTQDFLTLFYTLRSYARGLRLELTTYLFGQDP
Chain of Sigma non-opioid intracellular receptor 1 (Rattus norvegicus, UniProt Q9R0C9) (Q9R0C9 whole entry): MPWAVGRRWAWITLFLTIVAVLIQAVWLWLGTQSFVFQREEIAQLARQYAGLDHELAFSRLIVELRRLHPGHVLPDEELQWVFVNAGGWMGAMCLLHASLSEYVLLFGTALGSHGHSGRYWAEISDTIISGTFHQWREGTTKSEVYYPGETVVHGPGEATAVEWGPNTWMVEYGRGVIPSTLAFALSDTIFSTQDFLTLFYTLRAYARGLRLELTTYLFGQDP
Chain of Vesicular acetylcholine transporter (Q62666 whole entry): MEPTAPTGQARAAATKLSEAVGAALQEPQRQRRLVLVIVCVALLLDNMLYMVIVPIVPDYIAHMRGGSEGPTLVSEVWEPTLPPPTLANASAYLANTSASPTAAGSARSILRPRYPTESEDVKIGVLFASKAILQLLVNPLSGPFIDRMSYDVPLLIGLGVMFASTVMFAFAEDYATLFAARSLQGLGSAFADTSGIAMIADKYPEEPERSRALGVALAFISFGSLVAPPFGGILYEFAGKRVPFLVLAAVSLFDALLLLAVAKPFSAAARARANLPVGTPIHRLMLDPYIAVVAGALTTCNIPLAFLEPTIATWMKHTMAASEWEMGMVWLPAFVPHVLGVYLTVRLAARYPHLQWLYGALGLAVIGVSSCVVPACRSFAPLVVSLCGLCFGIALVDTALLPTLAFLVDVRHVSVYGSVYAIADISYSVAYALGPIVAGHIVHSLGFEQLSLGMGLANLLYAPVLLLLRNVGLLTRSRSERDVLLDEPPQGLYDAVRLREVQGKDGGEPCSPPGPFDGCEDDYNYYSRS

| SMILES | Ratio Ki (Rattus norvegicus) | Ki [3] [nM] | Ki [4] [nM] | further results |
| --- | --- | --- | --- | --- |
| N#Cc1ccc(OCC2CCN(C/C=C/I)CC2)cc1 |  |  |  | Ratio Ki (Homo sapiens; tested as the 123I-labelled form): 58 |
| [125I]c1ccc(CN2CCC3(CC2)OCc2ccccc23)cc1 |  |  |  | Drug uptake (Brain [1]): 5.28 % ID/g; logD [2]: 3.06 |
| FCCOCCOc1ccc(CN2CCC3(CC2)OCc2ccccc23)cc1 | 16 | 52.9 | 860 |  |
| N#Cc1ccc(OCC2CCN(C/C=C/[123I])CC2)cc1 |  |  |  | Ki [5]: 0.67 nM |
| N#Cc1ccc(OCC2CCN(CCC[18F])CC2)cc1 |  |  |  | Ki [5]: 4.3 nM |
| FCCOCCOCCOc1ccc(CN2CCC3(CC2)OCc2ccccc23)cc1 | 16 | 37.5 | 592 |  |
| Oc1ccc(CN2CCC3(CC2)OCc2ccccc23)cc1 |  |  |  | Retention_time (Liver microsomes [6]): 1.74 min |
| Ic1ccc(CN2CCC3(CC2)OCc2ccccc23)cc1 | 123 | 2.75 | 340 | Ki [7]: 2.75 nM; Ki [8]: 340 nM |
| Fc1ccc(CN2CCC3(CC2)OCc2ccccc23)cc1 | 182 | 0.58 | 106 |  |
| FCCOc1ccc(CN2CCC3(CC2)OCc2ccccc23)cn1 | 142 | 2.3 | 327 |  |
| FCCOc1ccc(CN2CCC3(CC2)OCc2ccccc23)cc1 | 350 | 0.79 | 277 | Ki [9]: 631 nM; Retention_time (Liver microsomes [10]): 1.82 min |
| OCc1ccccc1C1(O)CCN(Cc2ccc(OCCF)cc2)CC1 |  |  |  | Retention_time (Liver microsomes [6]): 1.42 min |
| COc1cc(CCN2CCN(CCCc3ccccc3)CC2)ccc1O[11CH3] |  |  |  | Drug uptake (Brain [11]): 3.61 % ID/g; Kp at 0.5 h [12]: 11.6; Drug uptake (Brain [13]): 60% |
| [18F]CCC1OC2(CCN(Cc3ccccc3)CC2)c2ccccc21 (centres undefined) |  |  |  | Drug uptake (Brain [14]): 62%; Drug uptake (Brain [11]): 3.88 % ID/g; Kp at 2 h [15]: 18.8 |
| OCc1ccccc1C1(O)CCN(Cc2ccc(OCC[18F])cc2)CC1 |  |  |  | Stability (Brain [16]): Unstable; remaining at 0.5 h [17]: 26.9%; Retention_time (Liver): 4.68 min |
| COc1ccc(CN2CCC3(CC2)OCc2ccccc23)cc1 | 162 | 1.7 | 276 |  |
| COc1ccc(CCN2CCN(CCCc3ccccc3)CC2)cc1OC [[11C]SA4503] |  |  |  | Ki [18]: 1.72 nM |
| N#Cc1ccc(OCC2CCN(CCCF)CC2)cc1 |  |  |  | Ratio Ki (Homo sapiens; tested as the 18F-labelled form): 33 |
| O=C(CCCN1CCC(O)(c2ccc(Cl)cc2)CC1)c1ccc(F)cc1 [HALOPERIDOL] |  |  | 20.7 |  |
